Here are results for one molecule from paper PMC10610910 (Science Advances, 2023).

For one data set, the system named is HeLa cells. Type of data set: cell-based, human. The conditions noted are these: HeLa stably producing the protein; MMC, cisplatin, talazoparib. The procedure, abridged:
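HeLa cells in DMEM with 10% fetal calf serum were stably co-transfected (PiggyBac) with GFP-HSF2BP and/or Flag-BRME1 variants, then selected with puromycin (1.5 μg/ml) and G418 (800 μg/ml) for 8 days; mixed populations were used. Seeded 100–1000 cells/well in technical duplicates, drugs added next day: MMC 2 h, cisplatin or talazoparib overnight. Coomassie-stained colonies counted on day 10.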

A short description of data set [1]: SEC-MALS molecular mass / oligomeric state. The conditions noted are these: 25 mM tris-HCl pH 7.5, 250 mM NaCl, 5 mM β-mercaptoethanol, n = 2. The format is physicochemical. A general note: In gel filtration, larger molecules generally elute earlier.
In the next data set the test system is DNA. The settings on record: ref [23]; cited from earlier work.
Another data set deals with endogenous Xenopus BRCA2. The settings on record: Xenopus egg extract; ref [24]; cited from earlier work.
In data set [2] the test system is interstrand crosslink repair (pICL) in Xenopus egg extract. The conditions noted are these: Xenopus and human HSF2BP, ref [24]; cited from earlier work.
Data set [3] addresses T1, HSF2BP (Homo sapiens, UniProt O75031).
T1 sequence (O75031 1-334): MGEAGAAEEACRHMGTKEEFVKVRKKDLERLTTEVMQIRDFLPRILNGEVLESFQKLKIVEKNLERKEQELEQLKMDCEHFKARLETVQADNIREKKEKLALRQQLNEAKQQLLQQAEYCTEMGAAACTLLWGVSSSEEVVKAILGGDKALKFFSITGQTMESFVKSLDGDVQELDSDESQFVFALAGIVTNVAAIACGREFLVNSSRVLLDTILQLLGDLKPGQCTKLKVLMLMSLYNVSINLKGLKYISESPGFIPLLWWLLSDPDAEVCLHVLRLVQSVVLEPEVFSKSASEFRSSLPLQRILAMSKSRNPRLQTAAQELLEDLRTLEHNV
As to the kind of experiment: Mass photometry. Type of data set: physicochemical. The settings on record: 25-100 nM.

Data set [4] addresses T1, HSF2BP. As to the kind of experiment: Scanning force microscopy. The format is physicochemical. The conditions noted are these: SFM on mica, in air; HSF2BP at 12 nM. The procedure, abridged:
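HSF2BP was diluted 10,000-fold to 12 nM in 25 mM tris-HCl pH 7.5, 250 mM NaCl, 5 mM β-mercaptoethanol. It was deposited for 30 s on freshly cleaved mica, rinsed with water, dried under filtered air, and imaged in air by SFM. Particle volume distributions were obtained by kernel density analysis.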

The nature of another data set: SEC-SAXS of free HSF2BP. The format is physicochemical. A digest of the protocol:
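Free HSF2BP was loaded at 6 mg/ml onto a BIOSEC 3 column in 25 mM tris-HCl pH 7.5, 250 mM NaCl, 5 mM β-mercaptoethanol, with synchrotron scattering recorded every second during elution. Curves across the elution peak were summed. P(r) was derived so that its Fourier transform fits the SAXS curve.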

B1: HSF2BP: human HSF2BP, full-length wild type; GFP-HSF2BP in HeLa cells (protein)
chain: T1 sequence (O75031 1-334)
modifications: left off: His6, end not stated, cleaved
Turning to B1, in the data set with HeLa cells, the “effect on cell resistance to DNA damage, in words” value is “sensitized cells to DNA damage”. Further, the apparent molar mass in data set [1] stood at 136 ± 7 kDa. Further, in the data set on DNA, the “affinity for DNA, in words” value was “no detectable affinity for DNA”. For the same molecule, the “effect on BRCA2, in words” value with endogenous Xenopus BRCA2 was “leads to DNA crosslink-dependent proteasomal degradation of BRCA2”. Besides, the “effect on crosslink repair, in words” value in data set [2] is “inhibit replication-dependent restoration of the genetic information at the crosslink”. Also, the “effect on / state of HSF2BP oligomers, in words” value in the data set with HSF2BP [3] was “at 25 nM, it is a mix of dimers and tetramers”. Further, in the data set with HSF2BP [4], the “particle volume, larger peak” value is recorded as approximately 190 nm^3 and the “particle volume, smaller peak” value is reported as “around 95 nm^3”. This molecule displayed a maximal distance in the data set “SEC-SAXS of free HSF2BP” (P(r)) of 250 Å. In the data set “SEC-SAXS of free HSF2BP” (protein ~50 to 60 μM, pH 7.5, 293.15 K), the “molar mass (I(0))” value came to 156 ± 21 kDa.
